# High-throughput results: PubChem, The Scripps Research Institute Molecular Screening Center
# TAAR1 agonist – human TAAR1 agonists, primary screen, Fluo-8 calcium fluorescence, CHO RD-HGA16 cells | AID 624467, 2012 | vehicle wells 0%, saturating PEA agonist 100% | Trace amine-associated receptor 1 (Homo sapiens), Q96RJ0 | activation, % at 3 µM | 360,000 tested, 0.99% active;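 active = activation above the mean activation of all test compounds in the run plus 3 SD, cut at about 38% in these data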
#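 Assay system – CHO-derived RD-HGA16 cells with stable Gα16 and human TAAR1 · Compound dosing – one-point dosing at 3 µM (nominal) · Incubation – 17-24 h seeding, 75 min 37 °C dye, 30 min RT · Measured by – kinetic Fluo-8 calcium fluorescence · Control set – DMSO vehicle as 0%, PEA at EC100 as 100% · Repeats – single well for each compound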
# OX1R antag-1 – antagonists of human orexin 1 receptor (OX1R) | inhibition, % at 6.6 µM | Orexin/Hypocretin receptor type 1 (Homo sapiens), O43613 | 330,000 tested, 1.8% active | OX1R-expressing cells, FRET antagonist read-out; in the data active = inhibition mostly above about 38%, no sharp cut-off; inactive = mostly below about 40%;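 note: 0% = agonist challenge alone and 100% = reference antagonist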
# Target sequence (O43613 whole entry, looked up): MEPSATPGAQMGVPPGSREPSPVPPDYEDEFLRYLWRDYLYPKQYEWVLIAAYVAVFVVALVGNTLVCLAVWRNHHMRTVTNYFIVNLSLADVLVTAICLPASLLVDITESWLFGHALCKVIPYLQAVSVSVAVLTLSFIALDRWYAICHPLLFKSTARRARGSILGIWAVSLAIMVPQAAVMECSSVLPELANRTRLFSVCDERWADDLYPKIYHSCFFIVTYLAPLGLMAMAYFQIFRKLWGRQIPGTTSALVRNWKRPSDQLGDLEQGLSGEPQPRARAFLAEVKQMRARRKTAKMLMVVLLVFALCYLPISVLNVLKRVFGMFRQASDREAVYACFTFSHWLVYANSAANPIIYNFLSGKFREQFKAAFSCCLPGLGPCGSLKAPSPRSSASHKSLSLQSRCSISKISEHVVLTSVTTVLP
# OX1R antag-2 – OX1R (HCRTR1) antagonists, primary screen, fluorescence, CHO/OX1R cells, Fluo-8 calcium, orexin A; inhibition, % at 5 µM; AID 434989, 2010; 330,000 tested, 0.43% active; Fluo-8 calcium fluorescence;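 active = inhibition above its plate's threshold, mean inhibition of all tested compounds on the plate plus 3 SD, cut at about 37% in these data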;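 note: 0% = orexin A challenge wells and 100% = SB-334867-A antagonist wells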
# TAAR1 antagonist – human TAAR1 antagonists, primary screen, Fluo-8 calcium fluorescence, CHO RD-HGA16 cells. Trace amine-associated receptor 1 (Homo sapiens), Q96RJ0. antagonist. inhibition, % at 3 µM. 360,000 tested, 1.5% active;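 active = inhibition above a per-plate cutoff, the mean inhibition of test compounds on that plate plus 3 SD, cut at about 49% in these data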;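 note: 0% = DMSO plus EC80 beta-PEA response and 100% = DMSO alone without agonist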
#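 Test system – hTAAR1-expressing CHO RD-HGA16 cells, Gα16-coupled · Also added – β-PEA at EC80 concentration, post-compound challenge · Compound – 3 µM, single point · Incubation – dye loading 75 min at 37 °C, then 30 min room temperature · Measured by – Fluo-8 intracellular calcium dye fluorescence, real-time kinetic reads · Benchmarks – vehicle and agonist controls · Replicates – singlicate, one well per test compound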
# CHO parental Ca – ATP-evoked calcium signal inhibitors, parental CHO, primary screen, counter-screen for OX1R antagonist project, cell-based, fluorescence, Fluo-8 calcium dye; parental CHO-K1, ATP-induced calcium, Fluo-8 fluorescence; inhibition, % at 5.6 µM; 330,000 tested, 0.63% active; AID 463079, 2010;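 active = inhibition above that plate's mean sample inhibition plus 3 SD, cut at about 26% in these data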;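 note: 0% = ATP-challenged DMSO wells and 100% = DMSO wells without ATP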
#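 Test system: untransfected parental CHO cell line. Compound: one dose, 5.6 µM nominal. Detection: intracellular calcium via Fluo-8 no-wash fluorescent dye. Measure: % inhibition. Benchmarks: ATP-challenged DMSO wells low, unchallenged DMSO wells high.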
# Starred values were filed as active, the others as inactive; · = not tested or not shown. Only some compounds are listed: those with a hit (about 3.9% of all), similar ones and a draw of the others.
SMILES,TAAR1 agonist,OX1R antag-1,OX1R antag-2,TAAR1 antagonist,CHO parental Ca
Cc1cccc(CSC(Nc2ccc(F)cc2)=C(C#N)C#N)c1,7.0,28.6,5.1,26.9,25.2*
CSCCC(C(=O)Nc1c(C)cccc1C)N1CCN(c2ccc(F)cc2)CC1 (centres undefined),0.2,·,·,-5.2,·
COc1ccc(/C=C/C(=O)NC(=S)NNC(=O)c2ccco2)cc1,17.9,15.6,-12.1,24.5,-12.7
Cc1sc2ncnc(N3CCN(S(=O)(=O)c4ccc(Br)cc4)CC3)c2c1C,0.6,20.8,-23.4,1.6,-19.2
O=C(NCC(=O)N1CCN(S(=O)(=O)c2c(F)cccc2F)CC1)c1ccccc1F,0.7,·,·,-3.2,·
Cc1nc(SCC(=O)Nc2nc3ccccc3s2)c(C#N)c(C)c1C,4.1,53.2*,-16.8,9.6,-17.4
CN(Cc1cccnc1)C(=O)c1cc(COc2ccc3c(c2)CCCC3)on1,4.3,27.7,25.0,15.7,40.3*
Cc1cc(N2CCCC2=O)cc(C)c1S(=O)(=O)NCCOc1ccc(C(C)(C)C)cc1,8.3,70.3*,67.0*,41.2,40.6*
N#Cc1ccccc1S(=O)(=O)N1CCN(C(=O)CN(Cc2ccco2)Cc2cccs2)CC1,2.1,·,·,8.8,·
O=C(c1sc(N2CCOCC2)nc1-c1ccccc1)N1CCCCC1,-0.7,26.0,-17.1,-5.1,-18.5
COCCCNc1c2c3c(cccc3[nH]c1=O)C(=O)c1ccccc1-2,217.9*,55.9*,95.0*,79.0*,89.3*
COC(=O)C1=C(C)N(Cc2ccc(C(F)(F)F)cc2)C(=NCc2ccccc2C(F)(F)F)NC1c1cccc(Cl)c1 (centres undefined),2.2,·,·,-15.1,·
O=C(O)Cc1c(O)ccc2ccccc12,8.1,21.4,-2.8,15.1,-1.9
Cc1ccc(NC(=O)COc2ccccc2CNC(C)(C)CC(C)(C)C)cc1,45.5*,5.9,-14.0,-2.7,-9.9
COc1ccc(CNC(=O)COC(=O)c2cc(C)nc3ccccc23)cc1,4.2,11.2,-13.9,4.4,-18.7
Nn1cnnc1N/N=C/c1ccc(F)cc1,5.2,65.1*,-3.3,-12.1,-1.9
Cc1ccc(S(=O)(=O)N(C)C)cc1NC(=O)c1cc(S(=O)(=O)N2CCCCC2)ccc1N1CCOCC1,0.1,·,·,-2.5,·
COc1ccc(CN2CCN(C(=O)c3ccc(S(=O)(=O)N4CCCCCC4)cc3)CC2)cc1F,12.4,·,·,58.2*,·
COc1ccc(C2C(C(C)=O)=C(O)C(=O)N2c2ccc(Br)cn2)cc1 (centres undefined),10.9,43.9,-23.5,2.7,-12.0
CCCCS(=O)(=O)N1CCCc2nc(-c3ccc(F)cc3)ccc21,-1.3,·,·,17.1,·
Cc1c(N2C(=O)c3cccc4cccc(c34)C2=O)cnn1C,-0.9,51.2*,-19.3,14.7,-22.7
O=C(Nc1nccs1)c1ccc2ccccc2n1,1.4,70.9*,-6.3,10.2,-13.7
Cn1ncc([N+](=O)[O-])c1C(=O)N/N=C/c1cccc([N+](=O)[O-])c1,6.0,54.0*,-9.4,-16.6,-4.4
Cc1ccccc1N(CC(=O)N/N=C/c1ccc(N(C)C)cc1)C(=O)c1ccccc1,2.0,62.6*,-25.8,0.0,-20.0
CC(C)(C)C(=O)NC(=S)NNC(=O)c1sc2ccccc2c1Cl,·,8.0,69.0*,·,40.5*
CCN(C[C@H]1N[C@@](Cc2ccccc2)(C(=O)OC)[C@H]2C(=O)N(Cc3ccccc3)C(=O)[C@@H]12)S(=O)(=O)c1ccc(C(F)(F)F)cc1,0.2,3.1,-23.3,-2.7,-13.4
C=CCNC(=O)c1oc2ccc(S(=O)(=O)N3CCC4(CC3)OCCO4)cc2c1C,10.8,7.1,-19.2,-11.1,-12.2
COc1ccc(C2(C)NC(=O)N(CC(=O)Nc3cccnc3Cl)C2=O)cc1 (centres undefined),16.8,-4.3,-6.1,-8.2,-3.1
O=C(N/N=C/c1cc2c(c([N+](=O)[O-])c1)OCO2)c1ccncc1,2.5,54.0*,-7.5,-10.8,-9.8
C=CCN(Cc1ccc(Cl)s1)C(=O)c1cc(S(=O)(=O)N2CCOCC2)ccc1F,7.0,8.2,-2.9,-10.8,-32.4
